# Laboratory results reported in PubChem BioAssay.
# The source made the active and inactive calls.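 Rule for the calls, unless noted: active = inhibition at or above 50% at 10 µM; inactive = inhibition below 50%.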
# Legend:
# [1] = inhibitors of TNFa-induced NFkB p65 translocation, primary screen, imaging, HUVEC, MLSMR starter and 10KST1 sets (AID 438;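 active = inhibition above 20% together with a positive visual image hit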;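 note: compound added about 3h40 before a 20 min TNFalpha stimulation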;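 for inhibition: signal is the nuclear over cytoplasmic p65 intensity ratio per well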); conditions: HUVEC TNFa-induced p65 nuclear translocation; cell count: measured here: nuclei count (cytotoxicity indicator), at 2.08 µM; inhibition: at 2 µM, stronger effect = higher value, 0% TNFa-plus-vehicle, 100% no-TNFa wells
# [2] = reduction of polyQ htt aggregates in cells – imaging, exon1htt(103Q)mCFP cells, high-content imaging, primary screen (AID 483;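 active = visual image review flags a hit and inhibition of aggregation exceeds 20%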;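 note: compound exposure lasted 3 days before fixation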;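 for nuclei count: percent of the per-plate median nuclei count of sample wells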); conditions: exon1htt(103Q)mCFP cell line, aggregate imaging, at 2 µM; inhibition of aggregation: stronger effect = higher value; nuclei count: measured here: cell count, toxicity
# [3] = endothelial E-selectin expression blockers – imaging, HUVEC, immunofluorescence, MLSMR starter and 10KST1 sets, primary screen (AID 487;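 active = visually confirmed hit in the image check and inhibition above 20%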;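 for inhibition: signal is fraction of cell area covered by stained E-selectin grains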;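 for nuclei count: 100% = median nuclei count of all wells on the same plate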); conditions: HUVEC TNFalpha-induced E-selectin immunofluorescence imaging, at 2 µM; inhibition: stronger effect = higher value; nuclei count: measured here: cell number, toxicity
# [4] = molecular target: Voltage-gated potassium channel subunit beta-2 (Rattus norvegicus) (UniProt P62483); experiment: inhibitors of rat Kvbeta2 reductase activity – biochemical, NADPH fluorescence, primary screen (AID 622;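 active = fluorescence slope higher than the sample average by over 3 SD, cut at about -0.22 in these data, passing the limit was not always enough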;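 note: slope of raw intensity against log time taken from 70 to 1610 s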); conditions: recombinant KvBeta, 4-cyanobenzaldehyde reduction, at 10 µM, stronger effect = higher value
# Voltage-gated potassium channel subunit beta-2 (Rattus norvegicus), sequence (P62483 whole entry, looked up): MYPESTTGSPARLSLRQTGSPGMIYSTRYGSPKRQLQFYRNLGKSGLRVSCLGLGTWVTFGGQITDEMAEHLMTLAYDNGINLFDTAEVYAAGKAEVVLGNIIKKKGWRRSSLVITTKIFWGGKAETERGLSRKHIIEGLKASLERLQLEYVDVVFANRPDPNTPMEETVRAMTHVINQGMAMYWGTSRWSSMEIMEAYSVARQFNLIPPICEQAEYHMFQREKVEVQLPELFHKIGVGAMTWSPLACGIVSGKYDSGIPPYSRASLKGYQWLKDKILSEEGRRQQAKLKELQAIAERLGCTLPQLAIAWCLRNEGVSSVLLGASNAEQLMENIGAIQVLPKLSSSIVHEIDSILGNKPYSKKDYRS
# [5] = molecular target: Voltage-gated potassium channel subunit beta-2 (Rattus norvegicus) (UniProt P62483); experiment: enhancers of rat Kvbeta2 NADPH turnover – biochemical, NADPH fluorescence, primary screen (AID 623;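 active = NADPH fluorescence slope more negative than the mean of all samples by about 3 SD, 99.7% confidence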;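 note: fluorescence intensity change per second fitted from 20 to 320 s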); conditions: Recombinant KvBeta, NADPH fluorescence decrease slope, 10 min; at 10 µM; stronger effect = lower value
# [6] = molecular target: Muscarinic acetylcholine receptor M4 (Homo sapiens) (UniProt P08173); experiment: M4-linked GIRK flux change, two-sided – cell-based, HEK293 M4/GIRK, thallium flux, BTC-AM, M4 allosteric agonist project, primary screen (AID 625;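 active = fluorescence slope after compound addition differing from the mean of all tested samples at 99.7% confidence, mostly higher but some lower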;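 note: thallium influx through GIRK channels coupled to M4 in HEK293 cells with BTC-AM dye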); conditions: at 10 µM, actives lie on both sides
# Muscarinic acetylcholine receptor M4 (Homo sapiens), sequence (P08173 whole entry, looked up): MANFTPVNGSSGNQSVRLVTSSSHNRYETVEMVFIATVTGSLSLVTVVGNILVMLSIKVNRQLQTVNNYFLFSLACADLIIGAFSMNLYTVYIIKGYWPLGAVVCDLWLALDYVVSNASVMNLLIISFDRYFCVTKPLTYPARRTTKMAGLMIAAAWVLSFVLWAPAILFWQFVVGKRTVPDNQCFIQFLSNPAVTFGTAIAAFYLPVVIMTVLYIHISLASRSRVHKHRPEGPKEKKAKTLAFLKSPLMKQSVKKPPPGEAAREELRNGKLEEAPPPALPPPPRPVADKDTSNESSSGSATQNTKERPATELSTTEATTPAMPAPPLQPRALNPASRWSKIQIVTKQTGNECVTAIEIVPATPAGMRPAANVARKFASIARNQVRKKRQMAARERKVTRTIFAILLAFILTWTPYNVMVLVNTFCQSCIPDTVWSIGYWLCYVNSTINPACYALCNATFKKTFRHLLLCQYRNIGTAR
# In short: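 assay system = HEK293 cells with M4 receptor and GIRK channels | medium = pH 7.3 thallium assay buffer | doses = 10 µM final, single point | timing = cells overnight at 37 °C, BTC-AM loading 1 h, reads 2 min total | signal = BTC-AM fluorescence, 1 Hz kinetic reads | read-out = post-addition slope, 15–24 s, of baseline-normalized fluorescence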
# [7] = blockers of RIG-like receptor reporter activation – cell-based, Sendai virus stimulus, luciferase, 10K MLSCN set, TLR/RLR signaling modifier project, primary screen (AID 602276); conditions: HEK293 RL24 IRF3 luciferase reporter, at 10 µM, stronger effect = higher value;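 note: firefly luciferase from ISG56 promoter only with Renilla not read in this screen; 0% = Sendai virus plus DMSO and 100% = medium plus DMSO without virus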
# [8] = TLR3 IRF3 reporter activation blockers – cell-based, poly I:C stimulus, luciferase, 10K MLSCN set, primary screen (AID 602277;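 active = inhibition of the reporter signal at or above 50%; inactive = inhibition below 50%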); conditions: HEK293-TLR3 RL24 IRF3 luciferase reporter, at 10 µM, stronger effect = higher value
SMILES,cell count [1],inhibition [1],inhibition of aggregation [2],nuclei count [2] [%],inhibition [3],nuclei count [3] [%],fluorescence slope [4],NADPH fluorescence slope [5],fluorescence slope [6],inhibition [7],inhibition [8]
COc1ccc(-c2nnc3ccc(SC(C(C)=O)C(C)=O)nn23)cc1OC,605,-17% (inactive),14.3% (inactive),100,-47.2% (inactive),94,-0.348 (inactive),-5.5e-05 (inactive),0.00579 (inactive),13.7% (inactive),13.4% (inactive)
O=C(Nc1cccc2c1CCCC2)C1CCN(c2nnnn2-c2ccccc2)CC1,653,1.7% (inactive),0.3% (inactive),109,-20.6% (inactive),109,-0.566 (inactive),2.3e-05 (inactive),0.00472 (inactive),10.2% (inactive),10.8% (inactive)
CCCn1c(NCc2cc(C)ccc2O)nc2ccccc21,369,1.4% (inactive),4.3% (inactive),82.1,-16.5% (inactive),49.2,-0.522 (inactive),6.3e-06 (inactive),0.00499 (inactive),18.7% (inactive),19.5% (inactive)
O=C(Nc1ccccc1)c1ccc(NCC2CCCO2)c(S(=O)(=O)N2CCOCC2)c1 (centres undefined),637,-1.5% (inactive),0.8% (inactive),108,-99.7% (inactive),98.8,-0.453 (inactive),1.2e-05 (inactive),0.00503 (inactive),5.98% (inactive),15.7% (inactive)
Cc1cc(C)c2oc(=O)cc(CN3CCOCC3)c2c1,647,2% (inactive),4.4% (inactive),87.2,-10.1% (inactive),99.8,-0.551 (inactive),2.5e-06 (inactive),0.00519 (inactive),15.5% (inactive),25.5% (inactive)
Cc1ccc(NCc2nnc(SCC(=O)N3CCCCC3)n2CC2CCCO2)c(C)c1 (centres undefined),484,3.6% (inactive),-7.9% (inactive),95.1,-63.1% (inactive),109,-0.534 (inactive),-1.9e-05 (inactive),0.00508 (inactive),20.5% (inactive),25.6% (inactive)
CCNC(=O)Cn1cnc2c1c(=O)n(C)c(=O)n2C,315,-12.5% (inactive),4.3% (inactive),113,7.8% (inactive),106,-0.617 (inactive),7.5e-06 (inactive),0.00466 (inactive),12.1% (inactive),14.3% (inactive)
Cc1cc(C)c2c(n1)sc1c(N3CCOCC3)ncnc12,301,-4.9% (inactive),-151% (inactive),0.6,-61.4% (inactive),121,-0.305 (inactive),-6.3e-05 (inactive),0.00639 (inactive),5.74% (inactive),-3.16% (inactive)
Cc1ccc(NC(=O)CSc2nnc(CSc3nc(C)cc(C)n3)n2Cc2ccco2)c(C)c1,655,1.6% (inactive),1.3% (inactive),79.3,-23.6% (inactive),108,-0.454 (inactive),5.9e-05 (inactive),0.0102 (inactive),-22% (inactive),-4.45% (inactive)
COC(=O)c1c(NC(=O)C2CC=CCC2C(=O)O)sc(C(N)=O)c1C (centres undefined),654,-2.4% (inactive),7.8% (inactive),96.4,-10.1% (inactive),113,-0.495 (inactive),-4.4e-05 (inactive),0.00475 (inactive),0.24% (inactive),11% (inactive)
Cn1cc(C(=O)NC2CCCCCCC2)c(=O)c2cc(S(=O)(=O)N3CCCC3)ccc21,614,3.5% (inactive),8.6% (inactive),109,-3.4% (inactive),106,-0.319 (inactive),-4.1e-05 (inactive),0.00744 (inactive),10.2% (inactive),24.5% (inactive)
N/C(Cn1nnc(-c2ccccc2)n1)=N\O,707,5.4% (inactive),-14.8% (inactive),108,12.5% (inactive),114,-0.463 (inactive),2.3e-05 (inactive),0.00645 (inactive),-16.8% (inactive),89.1% (active)
FC(F)(F)COc1nc(N2CCCCC2)nc(N2CCNCC2)n1,372,-7.9% (inactive),-3.5% (inactive),99.5,13.6% (inactive),109,-0.321 (inactive),-5.4e-05 (inactive),0.00559 (inactive),4.6% (inactive),21.6% (inactive)
Cc1ccccc1NC(=O)N1C2CCCC1CC(NC(=O)C1CC1)C2 (centres undefined),747,-16.7% (inactive),-5.1% (inactive),107,64.2% (inactive),94.5,-0.361 (inactive),8.6e-05 (inactive),0.00599 (inactive),16.2% (inactive),16.2% (inactive)
